The test system of the experiment is parental HEK293, Na-free buffer, Tl+ flux FluoZin2. The experiment is described as follows: native HEK Tl+ uptake potency without sodium – HEK cells, counterscreen 3, counter-screen for KCC2 modulator project, dose response (AID 1738). In short, it runs like this:
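System: parental HEK cells loaded with FluoZin2-AM thallium-sensitive dye. Buffer or medium: Sodium-free N-methylglucamine chloride buffer, FluoZin2-AM at 0.5 µM. Also added: thallium stimulus, pH 7.3. Compound: 11-point threefold dilution series, top dose 30 µM. Technique: kinetic fluorescence, 480 nm excitation, 540 nm emission. Benchmarks: 2 mM bumetanide, positive.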
Background: A counterscreen serves to expose hits that act by an unwanted route or on another target.

Results filed as inconclusive are left out. Active and inactive are the calls of the source.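 The calls were made as follows: active = dose curve fitted or showing a partial trend in at least two of three replicates; inactive = fewer than two replicates fitted or trending.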

Turning to `COc1ccc(N2C(=S)N=C(Nc3cccc(C)c3)C23CCCCC3)cc1`, the EC50 (usually the concentration needed to bring the measured effect to its halfway point) is 920 nM.
The result for `O=C1OC(c2ccc(O)cc2)(c2ccc(O)cc2)c2ccccc21` reads 15400 nM (inactive); that for `Oc1ccccc1/C=N/Nc1nc2ccccc2o1`, 9460 nM (inactive); that for `COc1ccccc1N1CCN(C(=S)NC(=O)/C=C/c2ccccc2)CC1`, 1140 nM (inactive).
As to `O=c1c2ccccc2[nH]c(=S)n1CCN1CCC(=C(c2ccc(F)cc2)c2ccc(F)cc2)CC1`, the EC50 is 4820 nM (inactive).
With `CC(C)c1ccc(OCC(=O)NNC(=O)c2cnccn2)cc1` the figure was 16400 nM (inactive); with `O=C(NC(=S)Nc1nc(-c2cccc([N+](=O)[O-])c2)cs1)c1cc(Cl)ccc1Cl`, 22400 nM (inactive); with `COc1cc(NC(=S)NC(=O)c2ccco2)ccc1NC(=O)C(C)C`, 3630 nM (inactive).
Regarding `Cc1onc(-c2ccccc2Cl)c1C(=O)NC(=S)Nc1ccc(C(C)C)cc1`, the half-maximal effective concentration (EC50) is 262 nM.
With `CNC(=O)C(=O)Nc1nc(C23CC4CC(CC(C4)C2)C3)cs1`, the EC50 was 61.1 nM.
For `COC(=O)[C@@H](NC(=O)O[C@@H]1C(=O)c2ccc(OC)cc2O[C@H]1c1cccc(C(F)(F)F)c1)C(C)C`, the EC50 is 8160 nM (inactive).
With `CCOc1cccc(C(=O)NC(=S)Nc2cccc(C)c2)c1` the figure was 345 nM.
Regarding `N=C1SCC(=O)N1c1ncc(Cc2cccc(Cl)c2)s1`, the EC50 was 4430 nM (inactive).
Take `NC(=S)N=Nc1c(O)n(Cc2ccccc2)c2ccccc12`: the EC50 is 71.9 nM (inactive).
The result for `Fc1cccc(F)c1/C=N/NC(=S)Nc1cccnc1` reads 8330 nM (inactive).

These data come from PubChem BioAssay AID1738 (Vanderbilt High Throughput Screening Facility, 2009).
